# Reference: ChEMBL document CHEMBL1154922, “Rapid P1 SAR of brain penetrant tertiary carbinamine derived BACE inhibitors” (Bioorg Med Chem Lett, 2010)
# The source made the active and inactive calls. No cut-off for these calls is given here.
# What was measured:
# [1] = molecular target: Beta-secretase 1 (Homo sapiens) (UniProt P56817); test: Inhibition of BACE1 at pH 6.5
# In short: (§1)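 Enzymatic BACE-1 inhibition assay run at the pH given in each line. Potency is reported as the inflection point (IP), in nM.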
# [2] = molecular target: Beta-secretase 1 (Homo sapiens) (UniProt P56817); test: Inhibition of BACE1-mediated production of secreted beta-secretase amino terminal fragment
# In short: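 Cell-based sAPP_NF assay: cells express APP carrying the NF mutation, and secreted sAPP is the read-out. IC50 is given as mean ± deviation.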
# [3] = molecular target: ATP-dependent translocase ABCB1 (Homo sapiens, UniProt P08183); test: Inhibition of human P-glycoprotein assessed as PGP ratio
# Rhesus monkey [4] = test: Plasma concentration in Rhesus monkey at 5 mg/kg, po co-administered with CYP inhibitor ritonavir 10 mg/kg, po after 24 hrs; assay type: ADME, organism-based, Macaca mulatta; conditions: in vivo, BLD = below limit of detection
# In short: (§2)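 In a satellite PK experiment, rhesus monkeys (n = 3) received the test article at the stated dose together with 10 mpk ritonavir. Plasma levels (µM) were measured at 4 h and 24 h and averaged with standard deviations. Values below the limit of quantitation are marked BLQ.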
# Rhesus monkey [5] = test: Reduction in CSF amyloid beta42 level in cisterna magna ported Rhesus monkey at 15 mg/kg, po co-administered with CYP inhibitor ritonavir 10 mg/kg, po measured after 4 hrs by sandwich ELISA; assay type: functional, organism-based; conditions: Macaca mulatta
# Rhesus monkey [6] = test: Reduction in CSF amyloid beta40 level in cisterna magna ported Rhesus monkey at 5 mg/kg, po co-administered with CYP inhibitor ritonavir 10 mg/kg, po measured after 4 hrs by sandwich ELISA; assay type: functional, organism-based; conditions: Macaca mulatta
# Mus musculus = organism: Mus musculus; test: Inhibition of mouse P-glycoprotein assessed as PGP ratio
# [7] = Plasma concentration in Rhesus monkey at 15 mg/kg, po co-administered with CYP inhibitor ritonavir 10 mg/kg, po after 4 hrs; assay type: ADME, organism-based, Macaca mulatta; in short: as §2
# [8] = Plasma concentration in Rhesus monkey at 5 mg/kg, po co-administered with CYP inhibitor ritonavir 10 mg/kg, po after 4 hrs; assay type: ADME, organism-based, Macaca mulatta; in short: as §2
# [9] = Plasma concentration in Rhesus monkey at 15 mg/kg, po co-administered with CYP inhibitor ritonavir 10 mg/kg, po after 24 hrs; assay type: ADME, organism-based, Macaca mulatta; in short: as §2
# Rhesus monkey [10] = test: Reduction in CSF soluble APPbeta level in cisterna magna ported Rhesus monkey at 15 mg/kg, po co-administered with CYP inhibitor ritonavir 10 mg/kg, po measured after 4 hrs by sandwich ELISA; assay type: functional, organism-based; conditions: Macaca mulatta
# Rhesus monkey [11] = test: Reduction in CSF amyloid beta40 level in cisterna magna ported Rhesus monkey at 15 mg/kg, po co-administered with CYP inhibitor ritonavir 10 mg/kg, po measured after 4 hrs by sandwich ELISA; assay type: functional, organism-based; conditions: Macaca mulatta
# Rhesus monkey [12] = test: Reduction in CSF amyloid beta40 level in cisterna magna ported Rhesus monkey at 15 mg/kg, po co-administered with CYP inhibitor ritonavir 10 mg/kg, po measured after 24 hrs by sandwich ELISA; assay type: functional, organism-based; conditions: Macaca mulatta
# Rhesus monkey [13] = test: Reduction in CSF soluble APPbeta level in cisterna magna ported Rhesus monkey at 15 mg/kg, po co-administered with CYP inhibitor ritonavir 10 mg/kg, po measured after 4 hrs by sandwich ELISA; conditions: Macaca mulatta
# [14] = Partition coefficient, log P of the compound; assay type: physicochemical; conditions: octanol/water
# [15] = molecular target: Beta-secretase 1 (Homo sapiens) (UniProt P56817); test: Inhibition of BACE1 at pH 4.5; in short: as §1
# Rhesus monkey [16] = test: Reduction in CSF amyloid beta42 level in cisterna magna ported Rhesus monkey at 15 mg/kg, po co-administered with CYP inhibitor ritonavir 10 mg/kg, po measured after 4 hrs by sandwich ELISA; conditions: Macaca mulatta
# [17] = Ratio of drug level in brain to plasma in transgenic mouse at 30 mg/kg, ip; conditions: brain and plasma
# Chain of Beta-secretase 1 (Homo sapiens) (P56817 whole entry, the tested form may be a part): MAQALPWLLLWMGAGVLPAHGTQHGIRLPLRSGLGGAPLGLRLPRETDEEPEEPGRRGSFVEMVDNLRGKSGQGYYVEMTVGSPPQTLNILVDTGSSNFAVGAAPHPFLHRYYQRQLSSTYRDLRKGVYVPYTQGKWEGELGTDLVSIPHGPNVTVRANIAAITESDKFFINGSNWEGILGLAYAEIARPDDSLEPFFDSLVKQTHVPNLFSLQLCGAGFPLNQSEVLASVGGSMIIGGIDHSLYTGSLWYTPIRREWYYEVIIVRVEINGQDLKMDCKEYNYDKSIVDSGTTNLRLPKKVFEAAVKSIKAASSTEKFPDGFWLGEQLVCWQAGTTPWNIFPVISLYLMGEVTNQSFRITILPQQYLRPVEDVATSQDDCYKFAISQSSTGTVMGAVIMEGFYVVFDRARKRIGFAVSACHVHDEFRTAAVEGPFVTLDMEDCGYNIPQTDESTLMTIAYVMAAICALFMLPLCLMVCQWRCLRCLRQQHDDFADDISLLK
# Chain of ATP-dependent translocase ABCB1 (P08183 whole entry): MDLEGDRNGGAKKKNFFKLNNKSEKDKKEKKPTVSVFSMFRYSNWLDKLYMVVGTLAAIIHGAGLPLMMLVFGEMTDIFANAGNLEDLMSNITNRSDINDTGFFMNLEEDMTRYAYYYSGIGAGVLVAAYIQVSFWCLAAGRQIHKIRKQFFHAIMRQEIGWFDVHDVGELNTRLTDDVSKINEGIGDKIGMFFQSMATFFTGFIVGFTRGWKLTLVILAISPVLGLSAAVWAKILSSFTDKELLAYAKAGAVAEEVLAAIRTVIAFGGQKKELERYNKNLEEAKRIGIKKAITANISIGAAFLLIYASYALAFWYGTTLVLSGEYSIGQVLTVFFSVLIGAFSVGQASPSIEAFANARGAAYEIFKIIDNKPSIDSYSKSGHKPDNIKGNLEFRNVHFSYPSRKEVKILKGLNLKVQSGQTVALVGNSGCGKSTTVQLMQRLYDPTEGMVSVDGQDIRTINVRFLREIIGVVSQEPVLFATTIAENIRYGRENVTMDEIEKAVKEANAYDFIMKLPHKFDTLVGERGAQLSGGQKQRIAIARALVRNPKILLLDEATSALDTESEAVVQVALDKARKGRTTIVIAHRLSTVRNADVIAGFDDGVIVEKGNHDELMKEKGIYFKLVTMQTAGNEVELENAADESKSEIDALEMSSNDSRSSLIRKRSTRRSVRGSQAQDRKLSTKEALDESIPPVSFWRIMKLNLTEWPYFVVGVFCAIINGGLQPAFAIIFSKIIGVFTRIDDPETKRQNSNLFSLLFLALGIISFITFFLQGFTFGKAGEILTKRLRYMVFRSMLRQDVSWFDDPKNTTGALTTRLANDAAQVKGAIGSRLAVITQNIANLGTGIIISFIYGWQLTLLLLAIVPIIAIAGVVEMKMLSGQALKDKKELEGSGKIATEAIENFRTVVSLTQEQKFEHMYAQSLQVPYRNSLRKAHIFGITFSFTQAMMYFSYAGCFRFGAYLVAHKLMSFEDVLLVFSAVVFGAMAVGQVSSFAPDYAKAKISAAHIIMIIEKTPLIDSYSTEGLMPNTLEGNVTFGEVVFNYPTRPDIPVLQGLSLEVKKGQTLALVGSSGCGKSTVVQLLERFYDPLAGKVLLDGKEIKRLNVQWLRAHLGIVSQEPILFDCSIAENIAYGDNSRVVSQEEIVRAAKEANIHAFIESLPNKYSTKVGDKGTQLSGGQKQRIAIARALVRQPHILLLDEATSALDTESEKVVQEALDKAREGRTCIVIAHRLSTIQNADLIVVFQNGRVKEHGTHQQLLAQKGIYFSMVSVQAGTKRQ
SMILES,IP [1] [nM],IP [2] [nM],also measured
COCCN(C[C@H]1C[C@@H]1C)c1cc(-c2nnc([C@](C)(N)Cc3ncco3)o2)c(Cl)c(N(C)S(C)(=O)=O)n1,49000,–,–
COCCN(C[C@H]1C[C@@H]1C)c1cc(-c2nnc([C@](C)(N)Cc3cccc(Cl)c3)o2)c(Cl)c(N(C)S(C)(=O)=O)n1,65,4320,–
CCCC[C@@](C)(N)c1nnc(-c2cc(N(CCOC)C[C@H]3C[C@@H]3C)nc(N(C)S(C)(=O)=O)c2Cl)o1,1300,> 2200,–
COCCN(C[C@H]1C[C@@H]1C)c1cc(-c2nnc([C@](C)(N)Cc3ccc(Br)cc3Br)o2)c(Cl)c(N(C)S(C)(=O)=O)n1,> 600000,–,–
COCCN(C[C@H]1C[C@@H]1C)c1cc(-c2nnc([C@](C)(N)Cc3ccc4c(c3)OCO4)o2)c(Cl)c(N(C)S(C)(=O)=O)n1,119,1100,–
COCCN(C[C@H]1C[C@@H]1C)c1cc(-c2nnc([C@](C)(N)Cc3cc(Br)c(F)cc3Br)o2)c(Cl)c(N(C)S(C)(=O)=O)n1,29000,–,–
COCCN(C[C@H]1C[C@@H]1C)c1cc(-c2nnc([C@](C)(N)Cc3ccccc3F)o2)c(Cl)c(N(C)S(C)(=O)=O)n1,15,195,–
COCCN(C[C@H]1C[C@@H]1C)c1cc(-c2nnc([C@](C)(N)Cc3cccc(OC)c3)o2)c(Cl)c(N(C)S(C)(=O)=O)n1,1500,–,–
COCCN(C[C@H]1C[C@@H]1C)c1cc(-c2nnc([C@](C)(N)Cc3ccc(F)cc3)o2)c(Cl)c(N(C)S(C)(=O)=O)n1,2,15,Ratio [3]: 1.1; Cp (Rhesus monkey [4]): BLD; Activity (Rhesus monkey [5]): Active; Activity (Rhesus monkey [6]): Active; Ratio (Mus musculus): 1.9; concentration at 4 h [7]: 2340 nM; concentration at 4 h [8]: 1310 nM; concentration at 24 h [9]: 30 nM; Activity (Rhesus monkey [10]): Active
COCCN(C[C@H]1C[C@@H]1C)c1cc(-c2nnc([C@](C)(N)Cc3ccc(Cl)cc3)o2)c(Cl)c(N(C)S(C)(=O)=O)n1,4,320,–
COCCN(C[C@H]1C[C@@H]1C)c1cc(-c2nnc([C@](C)(N)Cc3ccc(OC)nc3)o2)c(Cl)c(N(C)S(C)(=O)=O)n1,1400,–,–
COCCN(C[C@H]1C[C@@H]1C)c1cc(-c2nnc([C@](C)(N)Cc3ccnc(OC)c3)o2)c(Cl)c(N(C)S(C)(=O)=O)n1,9900,–,–
COCCN(C[C@H]1C[C@@H]1C)c1cc(-c2nnc([C@](C)(N)Cc3ccc(OC)cc3)o2)c(Cl)c(N(C)S(C)(=O)=O)n1,180,4300,–
COCCN(C[C@H]1C[C@@H]1C)c1cc(-c2nnc([C@](C)(N)Cc3ccoc3)o2)c(Cl)c(N(C)S(C)(=O)=O)n1,142,1930,–
COCCN(C[C@H]1C[C@@H]1C)c1cc(-c2nnc([C@](C)(N)Cc3ccco3)o2)c(Cl)c(N(C)S(C)(=O)=O)n1,375,3190,–
COCCN(C[C@H]1C[C@@H]1C)c1cc(-c2nnc([C@](C)(N)Cc3cccc(F)c3)o2)c(Cl)c(N(C)S(C)(=O)=O)n1,17,304,–
COCCN(C[C@H]1C[C@@H]1C)c1cc(-c2nnc([C@](C)(N)Cc3ccccc3)o2)c(Cl)c(N(C)S(C)(=O)=O)n1,5,46,Ratio [3]: 1.9; Activity (Rhesus monkey [11]): Active; Activity (Rhesus monkey [12]): Active; Ratio (Mus musculus): 2.3; concentration at 4 h [7]: 3360 nM; Activity (Rhesus monkey [13]): Active; concentration at 24 h [9]: 100 nM; logP [14]: > 3.2; IP [15]: 0.4 nM; Activity (Rhesus monkey [16]): Active; Kp [17]: 9
COCCN(C[C@H]1C[C@@H]1C)c1cc(-c2nnc([C@](C)(N)Cc3ccccc3Cl)o2)c(Cl)c(N(C)S(C)(=O)=O)n1,340,> 6700,–
COCCN(C[C@H]1C[C@@H]1C)c1cc(-c2nnc([C@](C)(N)Cc3ccccc3OC)o2)c(Cl)c(N(C)S(C)(=O)=O)n1,3500,–,–
